ChEMBL document CHEMBL3102827, “Permeability and conjugative metabolism of flaxseed lignans by Caco-2 human intestinal cells” (J Nat Prod, 2014)

Experiments:
[1] = (§1) Apparent permeability across basolateral to apical side in human Caco2 cells after 2 hrs by HPLC analysis; assay type: ADME, cell-based, Caco-2; conditions: Caco-2
Outline: (§2)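 Caco-2 (passages 41−54, DMEM/10% FBS/1% NEAA) grown 21 days on polyester Transwells (0.4 μm pore). Cells washed with HBSS/10 mM HEPES pH 7.4 and equilibrated 30 min at 37 °C; lignan at 100 μM added to apical or basolateral side, 2 h at 37 °C. Both compartments sampled and quantified by HPLC. Papp = (dQ/dt)/(Am·C0). Integrity checked by TEER and Lucifer yellow. Transport linear to 2 h.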

[2] = Stability in HBSS after 48 hrs; assay type: physicochemical; conditions: read-out: Stability
Outline: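 Lignans kept in test medium in wells without cells for up to 48 h. Remaining compound was measured to judge stability.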

[3] = (§3) Apparent permeability across apical to basolateral side in human Caco2 cells after 2 hrs by HPLC analysis; assay type: ADME, cell-based, Caco-2; conditions: Caco-2; outline: as §2
[4] = Efflux ratio of permeability from basolateral to apical side over apical to basolateral side in human Caco2 cells after 2 hrs by HPLC analysis; assay type: ADME, cell-based; conditions: Caco-2
Outline: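 Efflux ratio taken as Papp B→A over Papp A→B. Papp comes from 2 h bidirectional transport of 100 μM lignan across 21-day Caco-2 monolayers on Transwells in HBSS/10 mM HEPES pH 7.4 at 37 °C, with HPLC quantitation of both compartments. TEER and Lucifer yellow used to confirm monolayer integrity.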

[5] = Activity at Helix pomatia beta-glucuronidase/sulfatase type H-5 in compound-treated human Caco2 cell lysate assessed as formation of glucuronidase/sulfatase-sensitive conjugates at 100 uM after 12 hrs by HPLC analysis; assay type: ADME, cell-based; conditions: caco-2, 12 h
Outline: (§4)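 Caco-2 grown 21 days in 24-well plates, washed with HBSS/HEPES pH 7.4, then given 100 μM lignan in DMEM in triplicate at 37 °C. Supernatant and cells taken at 0, 2, 4, 6, 12, 24 and 48 h. Samples hydrolysed with H. pomatia β-glucuronidase/sulfatase H-5 (0.66 mg in 0.1 M acetate pH 5.0, 37 °C, 2 h), acetonitrile-precipitated and analysed by HPLC. Conjugate = total minus free, relative to a zero-time control.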

Caco-2 [6] = assay: as §1; assay type: ADME, cell-based; conditions: caco-2, 2 h, BLD = below limit of detection; outline: as §2
Caco-2 [7] = assay: as §3; assay type: ADME, cell-based; conditions: caco-2, 2 h, BLD = below limit of detection; outline: as §2
[8] = Drug metabolism in human Caco2 cells assessed as compound glucuronidation/sulfation at 100 uM after 48 hrs by HPLC analysis; assay type: ADME, cell-based; conditions: Caco-2 cells, read-out: Drug metabolism; outline: as §4

| SMILES | Papp B→A at 2 h [1] | remaining at 48 h [2] | Papp A→B at 2 h [3] | efflux ratio at 2 h [4] | Drug metabolism [5] | Papp (Caco-2 [6]) | Papp (Caco-2 [7]) | metabolised at 48 h, 100 µM [8] |
| --- | --- | --- | --- | --- | --- | --- | --- | --- |
| O=C1OC[C@H](Cc2cccc(O)c2)[C@H]1Cc1cccc(O)c1 (relative stereo) [ENTEROLACTONE] | 10.6 ×10⁻⁶ cm/s | > 95% | 13.7 ×10⁻⁶ cm/s | 0.8 | Active | – | – | – |
| OC[C@H](Cc1cccc(O)c1)[C@H](CO)Cc1cccc(O)c1 [ENTERODIOL] | 8.9 ×10⁻⁶ cm/s | > 95% | 7.7 ×10⁻⁶ cm/s | 1.2 | – | – | – | – |
| COc1cc(C[C@@H](CO[C@@H]2O[C@H](CO)[C@@H](O)[C@H](O)[C@H]2O)[C@H](CO[C@@H]2O[C@H](CO)[C@@H](O)[C@H](O)[C@H]2O)Cc2ccc(O)c(OC)c2)ccc1O | – | > 95% | – | – | – | BLD | BLD | < 3% |
| COc1cc(C[C@@H](CO)[C@H](CO)Cc2ccc(O)c(OC)c2)ccc1O [(+)-SECOISOLARICIRESINOL] | 9.5 ×10⁻⁶ cm/s | > 95% | 8 ×10⁻⁶ cm/s | 1.2 | – | – | – | – |
